CFTR F508del cor: correctors of CFTR F508del function in bronchial epithelial cells; activity (quench increase), % at 7.58 µM; 350,000 compounds, 0.36% hits; CFBE cells, YFP halide quenching; stimulated with forskolin plus potentiator P3; % fluorescence drop versus neutral controls;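 active means mean added fluorescence quench of at least 8% versus neutral control, with both replicates also reaching 8%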;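 further: cells transiently co-express mutant CFTR-F508del with the halide-sensitive YFP; corrector assay measuring rescue of mutant channel to the surface after 24 h compound exposure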
MC4R antag cAMP: antagonists of human melanocortin 4 receptor (MC4R); MC4R-expressing cells, MTII-stimulated cAMP, LANCE TR-FRET; inhibition, % at 6.5 µM; P32245; 360,000 compounds, 0.48% hits; AID 540295;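 active means inhibition above its plate's cutoff, the mean of tested wells on that plate plus 3 SD, cut at about 29% in these data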;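 further: 0% = Melanotan II alone and 100% = Melanotan II plus saturating MCL0020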
Target sequence (P32245 whole entry, looked up): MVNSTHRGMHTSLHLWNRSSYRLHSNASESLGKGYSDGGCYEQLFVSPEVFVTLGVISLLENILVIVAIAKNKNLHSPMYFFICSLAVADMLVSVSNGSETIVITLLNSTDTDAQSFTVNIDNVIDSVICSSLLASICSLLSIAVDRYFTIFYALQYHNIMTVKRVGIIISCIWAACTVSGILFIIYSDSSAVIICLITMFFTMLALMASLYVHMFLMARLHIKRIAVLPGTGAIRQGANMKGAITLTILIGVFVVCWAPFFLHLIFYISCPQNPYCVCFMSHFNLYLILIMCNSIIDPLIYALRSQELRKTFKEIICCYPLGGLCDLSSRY
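Assay system: U2OS-MC4R stable cell line; Also added: Melanotan II; Technique: Eu-cAMP/anti-cAMP TR-FRET, emission 671 nm; Times: 30-min compound, 1-h challenge, 1-h detection, room temperature.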
MC4R barr agon: agonists of human melanocortin 4 receptor (MC4R) beta-arrestin. P32245. U2OS MC4R beta-arrestin complementation, luminescence; percent of melanotan II response, DMSO zero. activation, % at 8.9 µM. 360,000 compounds, 0.98% hits;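 active means activation above a per-plate cutoff, the mean activation of sample wells on that plate plus 3 SD, cut at about 8% in these data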
SMARCA2 activ: activators of SMARCA2 function; MG213 cells, MMTV-luciferase reporter, dexamethasone, overnight; activation, % at 9.1 µM; 370,000 compounds, 1% hits; in the data active means activation above about 7.8%;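 further: 0% = vehicle wells and 100% = reference activator wells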
MC4R barr conf: human MC4R beta-arrestin agonism confirmation. shares compounds with MC4R barr agon. 2,400 compounds, 31% hits. activation, % at 8.9 µM. U2OS MC4R beta-arrestin recruitment, luminescence; scaled DMSO 0%, Melanotan II 100%;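 active means mean activation across replicates above the hit cutoff set in the earlier primary screen, cut at about 8% in these data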
MOR DOR agonist: counter-screen for MC4R agonists: agonists of mu-delta opioid heterodimer | activation, % at 9.2 µM | 2,400 compounds, 5.8% hits | U2OS PathHunter beta-arrestin, beta-gal luminescence; percent of deltorphin B response, DMSO zero | shares compounds with MC4R barr agon;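 active means mean activation across replicates exceeds the hit threshold derived in the earlier primary screen, cut at about 18% in these data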;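 further: 100% = deltorphin B at 0.9 µM final and 0% = DMSO alone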
An asterisk follows results filed as active. Only some compounds are listed: those with a hit (about 2.1% of all), similar ones and a draw of the others.

O=C(CSc1ccc(C(F)(F)F)cc1[N+](=O)[O-])Nc1ccc2ccccc2c1 was read as MC4R antag cAMP -1, MC4R barr agon 11*, SMARCA2 activ -2, MC4R barr conf 8 and MOR DOR agonist 6.
`COc1ccc(/C=N/NC(=O)c2sccc2C)c2ccccc12` gave CFTR F508del cor -2, MC4R antag cAMP -3, MC4R barr agon 19*, SMARCA2 activ 7, MC4R barr conf 11* and MOR DOR agonist 8.
Screening Cc1ccc(C(=O)N/C(N)=N/c2nc3ccccc3o2)cc1 returned MC4R antag cAMP -4, MC4R barr agon 16*, SMARCA2 activ 2, MC4R barr conf 4 and MOR DOR agonist 2.
`Cc1nn(-c2ccccc2)c(Cl)c1/C=N/NC(=O)c1ccccc1NS(=O)(=O)c1cccs1` gave MC4R antag cAMP -5, MC4R barr agon 3 and SMARCA2 activ -3.
COCC(=O)N1C[C@@H](C)[C@@H](OC)CN(C)C(=O)c2ccc(NC(=O)c3ccc(F)cc3)cc2OC[C@@H]1C was read as CFTR F508del cor 0.
Screening C[C@H]1CN([C@@H](C)CO)C(=O)c2cc(NC(=O)Nc3ccc4c(c3)OCO4)ccc2O[C@H]1CN(C)C(=O)Nc1ccc(F)cc1 returned CFTR F508del cor 0.
`Cc1ccc(C(=O)N/C(=C\c2ccccc2F)c2nc(=S)[nH][nH]2)cc1` gave CFTR F508del cor 1, MC4R antag cAMP 6, MC4R barr agon -6 and SMARCA2 activ 3.
For Nc1cccc(-c2nc3cc(S(=O)(=O)c4ccc5oc(-c6cccc(N)c6)nc5c4)ccc3o2)c1 the results were MC4R antag cAMP -2, MC4R barr agon 14*, SMARCA2 activ -1, MC4R barr conf 5 and MOR DOR agonist 8.
`O=C(CC1c2ccccc2Oc2ccccc21)Nc1ccccc1F` gave MC4R antag cAMP 4, MC4R barr agon 11*, SMARCA2 activ -3, MC4R barr conf 5 and MOR DOR agonist 6.
For O=C(COc1ccc2c(c1)OCO2)Nc1ccc2c(c1)oc1ccccc12 the results were MC4R antag cAMP 0, MC4R barr agon 22*, SMARCA2 activ 1, MC4R barr conf 21* and MOR DOR agonist 3.
CCOc1ccccc1N1CCN(C(=O)CNC(=O)c2sc3ccccc3c2Cl)CC1 was read as CFTR F508del cor 0, MC4R antag cAMP 4, MC4R barr agon 2 and SMARCA2 activ -1.
For CC(C)C[C@H](NC(=O)c1nc[nH]c1C(=O)NCC(=O)OCc1ccccc1)C(=O)OCc1ccccc1 the results were CFTR F508del cor 0, MC4R antag cAMP 16, MC4R barr agon 2 and SMARCA2 activ -2.
`O=C(Cc1ccncc1)NCC[C@H]1CC[C@@H](NC(=O)C2CCC2)[C@H](CO)O1` gave CFTR F508del cor 1.
For Cc1ccc(NC(=O)NNC(=O)c2cc3ccccc3cc2O)cc1 the results were CFTR F508del cor -2, MC4R antag cAMP 2, MC4R barr agon 13*, SMARCA2 activ 3, MC4R barr conf 15* and MOR DOR agonist 6.
For O=C(c1ccc(Cl)cc1)c1cc([N+](=O)[O-])ccc1N1CCOCC1 the results were CFTR F508del cor 2, MC4R antag cAMP -14, MC4R barr agon -3 and SMARCA2 activ -1.
O=C(c1ccccc1NS(=O)(=O)c1cccc(C(F)(F)F)c1)N1CCc2ccccc21 was read as MC4R antag cAMP 16, MC4R barr agon 10*, SMARCA2 activ -3, MC4R barr conf 1 and MOR DOR agonist 6.
C[C@H](CO)N1C[C@H](C)[C@H](CN(C)C(=O)c2ccc3c(c2)OCO3)Oc2cc(-c3cncnc3)ccc2S1(=O)=O was read as CFTR F508del cor 2.
`C[C@H](CO)N1C[C@H](C)[C@@H](CN(C)C(=O)Nc2ccccc2)Oc2ccc(NS(C)(=O)=O)cc2CC1=O` gave CFTR F508del cor 1.
Cc1cc(Cl)cc2sc(NC(=O)c3ccco3)nc12 was read as MC4R antag cAMP 8, MC4R barr agon 11*, MC4R barr conf 0 and MOR DOR agonist 3.
Screening C[C@H](CO)N1C[C@H](C)[C@@H](CN(C)Cc2ccc3c(c2)OCO3)Oc2ccc(NC(=O)CCC(F)(F)F)cc2CC1=O returned CFTR F508del cor 5.
Screening Cc1cc(NC(=O)Cc2csc(-c3ccccc3)n2)ccc1Br returned MC4R antag cAMP 15, MC4R barr agon 15*, SMARCA2 activ -3, MC4R barr conf 3 and MOR DOR agonist 7.
For CCCC#Cc1cnc2c(c1)C(=O)N([C@@H](C)CO)C[C@H](C)[C@@H](CN(C)S(C)(=O)=O)O2 the results were CFTR F508del cor 0.
N/C(=N\c1nc2ccccc2o1)NC(=O)c1ccccc1 was read as MC4R antag cAMP 15, MC4R barr agon 14*, SMARCA2 activ 1, MC4R barr conf 3 and MOR DOR agonist 5.
Screening C/C(=N\NC(=S)NCc1ccccc1)c1ccccc1F returned CFTR F508del cor -3, MC4R antag cAMP -9, MC4R barr agon -3 and SMARCA2 activ -1.
For Cc1nn(-c2cccc(Cl)c2)c(Cl)c1/C=N/NC(=O)c1cccs1 the results were MC4R antag cAMP 0, MC4R barr agon 25*, SMARCA2 activ 2, MC4R barr conf 3 and MOR DOR agonist 9.
Screening O=Cc1c(-c2ccc(F)cc2)nc2ccccn12 returned CFTR F508del cor -2, MC4R antag cAMP 17, MC4R barr agon -1 and SMARCA2 activ -3.
For O=C(COc1ccc2ccccc2c1)Nc1nc2ccccc2[nH]1 the results were MC4R antag cAMP 2, MC4R barr agon 10*, SMARCA2 activ -2, MC4R barr conf 0 and MOR DOR agonist 6.
`COc1cc(/C=N/NC(=O)c2sc3nc(C)cc(C)c3c2N)ccc1O` gave CFTR F508del cor 3, MC4R antag cAMP 1, MC4R barr agon 16*, SMARCA2 activ 0, MC4R barr conf 1 and MOR DOR agonist 3.
`CCC(=O)N[C@H]1C=C[C@@H](CC(=O)NCCN2CCCCC2)O[C@H]1CO` gave CFTR F508del cor -1.
Screening COc1ccccc1C#Cc1cnc2c(c1)C(=O)N([C@H](C)CO)C[C@H](C)[C@@H](CN(C)C(=O)CN(C)C)O2 returned CFTR F508del cor -2.
For COc1ccc(S(=O)(=O)N(C)C[C@@H]2Oc3ccc(NS(=O)(=O)c4cccs4)cc3C(=O)N([C@H](C)CO)C[C@@H]2C)cc1 the results were CFTR F508del cor -1.
CNC(=O)C[C@@H]1CC[C@@H]2[C@@H](COc3ccc(NC(=O)Nc4ccc(C)cc4)cc3C(=O)N2C)O1 was read as CFTR F508del cor 2.
For Cc1ccc([N+](=O)[O-])cc1NC(=S)NC(=O)c1c(Cl)cnn1C the results were CFTR F508del cor -4, MC4R antag cAMP 21, MC4R barr agon 18*, SMARCA2 activ -3, MC4R barr conf 0 and MOR DOR agonist 4.

Bioassay records as filed in PubChem BioAssay.
